ChEMBL document CHEMBL5715938, “The protein kinase Cbeta-selective inhibitor, Enzastaurin (LY317615.HCl), suppresses signaling through the AKT pathway, induces apoptosis, and suppresses growth of human colon cancer and glioblastoma xenografts” (Cancer Res, 2005)
The source made the active and inactive calls. No cut-off for these calls is given here.

Target: Glycogen synthase kinase-3 beta (Homo sapiens) (UniProt P49841)
Assay: Inhibition of GSK3beta phosphorylation at serine 9 residue in human HCT-116 cells at 1 micromol/L by Western blotting analysis
Type: cell-based
Conditions: dose 1.0 µmol/L, time <= 4.0 hrs
How it was run: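 Cultured tumor cells treated with 1 μmol/L drug; lysates in cell extraction buffer with protease inhibitors, western blotted with phospho-specific antibodies (pGSK3β Ser9, pAKT Thr308, phospho-ERK) alongside total GSK3β/AKT.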

Sequence of Glycogen synthase kinase-3 beta (Homo sapiens) (P49841 whole entry, looked up): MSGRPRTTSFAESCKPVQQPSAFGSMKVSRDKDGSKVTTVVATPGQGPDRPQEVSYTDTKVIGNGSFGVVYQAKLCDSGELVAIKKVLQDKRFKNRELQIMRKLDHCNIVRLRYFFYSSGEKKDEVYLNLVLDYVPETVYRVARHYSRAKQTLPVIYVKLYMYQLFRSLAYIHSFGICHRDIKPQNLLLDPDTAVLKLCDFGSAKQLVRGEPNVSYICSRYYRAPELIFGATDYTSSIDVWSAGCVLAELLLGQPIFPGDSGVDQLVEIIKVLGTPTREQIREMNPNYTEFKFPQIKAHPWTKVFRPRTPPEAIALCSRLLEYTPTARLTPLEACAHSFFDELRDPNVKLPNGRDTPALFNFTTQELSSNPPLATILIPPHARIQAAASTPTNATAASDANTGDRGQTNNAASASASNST

For `CO[C@@H]1[C@H](N(C)C(=O)c2ccccc2)C[C@H]2O[C@]1(C)n1c3ccccc3c3c4c(c5c6ccccc6n2c5c31)C(=O)NC4`, the inhibition was “Active”.
